Data reported in ChEMBL document CHEMBL1124808, “The synthesis and antiallergy activity of 1-(aryloxy)-4-(4-arylpiperazinyl)-2-butanol derivatives” (1990).

Key:
Format in all cases: functional
Rattus norvegicus [1] = assay: Percent change in volume of foot edema of test compound to that of positive control was determined at a dose of 10 mg/kg in rat; -26/-62
Rattus norvegicus [2] = assay: Percent change in volume of foot edema of test compound to that of positive control was determined at a dose of 31.6 mg/kg in rat; -49/-78
Rattus norvegicus [3] = assay: Percent change in volume of foot edema of test compound to that of positive control was determined at a dose of 31.6 mg/kg in rat; -23/-81
Rattus norvegicus [4] = assay: Percent change in volume of foot edema of test compound to that of positive control was determined at a dose of 31.6 mg/kg in rat; -79/-65
Rattus norvegicus [5] = assay: Percent change in volume of foot edema of test compound to that of positive control was determined at a dose of 10 mg/kg in rat; +22/-73
Rattus norvegicus [6] = assay: Percent change in volume of foot edema of test compound to that of positive control was determined at a dose of 10 mg/kg in rat; -50/-80
Rattus norvegicus [7] = assay: Percent change in volume of foot edema of test compound to that of positive control was determined at a dose of 3.16 mg/kg in rat; -34/-79
Rattus norvegicus [8] = assay: Percent change in volume of foot edema of test compound to that of positive control was determined at a dose of 31.6 mg/kg in rat; -85/-82
Rattus norvegicus [9] = assay: Percent change in volume of foot edema of test compound to that of positive control was determined at a dose of 31.6 mg/kg in rat; -35/-69
Rattus norvegicus [10] = assay: Percent change in volume of foot edema of test compound to that of positive control was determined at a dose of 10 mg/kg in rat; -29/-62
Rattus norvegicus [11] = assay: Percent change in volume of foot edema of test compound to that of positive control was determined at a dose of 31.6 mg/kg in rat; -65/-69
Rattus norvegicus [12] = assay: Percent change in volume of foot edema of test compound to that of positive control was determined at a dose of 10 mg/kg in rat; -56/-69
Rattus norvegicus [13] = assay: Percent change in volume of foot edema of test compound to that of positive control was determined at a dose of 3.16 mg/kg in rat; -9/-69
Rattus norvegicus [14] = assay: Percent change in volume of foot edema of test compound to that of positive control was determined at a dose of 31.6 mg/kg in rat; -82/69
Rattus norvegicus [15] = assay: Percent change in volume of foot edema of test compound to that of positive control was determined at a dose of 31.6 mg/kg in rat; -69/-78
Rattus norvegicus [16] = assay: Percent change in volume of foot edema of test compound to that of positive control was determined at a dose of 10 mg/kg in rat; +3/-73
Rattus norvegicus [17] = assay: Percent change in volume of foot edema of test compound to that of positive control was determined at a dose of 3.16 mg/kg in rat; -13/-73
Rattus norvegicus [18] = assay: Percent change in volume of foot edema of test compound to that of positive control was determined at a dose of 10 mg/kg in rat; -38/-69
Rattus norvegicus [19] = assay: Percent change in volume of foot edema of test compound to that of positive control was determined at a dose of 31.6 mg/kg in rat; -73/-68
Rattus norvegicus [20] = assay: Percent change in volume of foot edema of test compound to that of positive control was determined at a dose of 31.6 mg/kg in rat; -30/-81
Rattus norvegicus [21] = assay: Percent change in volume of foot edema of test compound to that of positive control was determined at a dose of 31.6 mg/kg in rat; +7/-47
Rattus norvegicus [22] = assay: Percent change in volume of foot edema of test compound to that of positive control was determined at a dose of 10 mg/kg in rat; -53/-77
Rattus norvegicus [23] = assay: Percent change in volume of foot edema of test compound to that of positive control was determined at a dose of 3.16 mg/kg in rat; -18/-77
Rattus norvegicus [24] = assay: Percent change in volume of foot edema of test compound to that of positive control was determined at a dose of 31.6 mg/kg in rat; -88/-63
Rattus norvegicus [25] = assay: Percent change in volume of foot edema of test compound to that of positive control was determined at a dose of 10 mg/kg in rat; -36/-65
Rattus norvegicus [26] = assay: Percent change in volume of foot edema of test compound to that of positive control was determined at a dose of 31.6 mg/kg in rat; -80/-83
Rattus norvegicus [27] = assay: Percent change in volume of foot edema of test compound to that of positive control was determined at a dose of 10 mg/kg in rat; -14/-62
Rattus norvegicus [28] = assay: Percent change in volume of foot edema of test compound to that of positive control was determined at a dose of 31.6 mg/kg in rat; -69/-69
Rattus norvegicus [29] = assay: Percent change in volume of foot edema of test compound to that of positive control was determined at a dose of 10 mg/kg in rat; -34/-77
Rattus norvegicus [30] = assay: Percent change in volume of foot edema of test compound to that of positive control was determined at a dose of 31.6 mg/kg in rat; -67/-63
Cavia porcellus = organism: Cavia porcellus; assay: Dose that protects 50% of guinea pig from collapse was determined in guinea pig anaphylaxis assay; settings: read-out: PD50
Method in brief: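 Guinea pigs dosed by gavage (10 mL/kg) with compound in 0.5% Tween 80/water; reference theophylline 100 mg/kg po. At 1–24 h, exposed in chamber to aerosolized 1% (w/v) egg albumin at 10 L air/min for up to 5 min; protected if no collapse within 5 min. PD50 by Litchfield and Wilcoxon.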

Rattus norvegicus [31] = assay: Percent change in volume of foot edema of test compound to that of positive control was determined at a dose of 31.6 mg/kg in rat; -15/-60

`OC(CCN1CCN(c2ccccc2)CC1)COc1cccc(C(F)(F)F)c1` (stereo not drawn) showed a PFA (Rattus norvegicus [1]) of -26 and a PFA (Rattus norvegicus [2]) of -49.
`OC(COc1ccccc1)CN1CCN(c2ccccc2)CC1` (stereo not drawn) was tested, and the PFA (Rattus norvegicus [3]) was -23.
Molecule `COc1ccccc1N1CCN(CCC(O)COc2ccccc2)CC1` (stereo not drawn) has a PFA (Rattus norvegicus [4]) of -79 and a PFA (Rattus norvegicus [5]) of 22.
With `Cc1ccc(N2CCN(CCC(O)COc3ccccc3)CC2)cc1` (stereo not drawn) the PFA (Rattus norvegicus [6]) was -50, the PFA (Rattus norvegicus [7]) was -34 and the PFA (Rattus norvegicus [8]) was -85.
`OC(CCN1CCN(c2ccccc2)CC1)COc1cccc2ccccc12` (stereo not drawn) gave a PFA (Rattus norvegicus [9]) of -35.
`OC(CCN1CCN(c2ccccc2)CC1)COc1ccc(-c2ccccc2)cc1` (stereo not drawn) showed a PFA (Rattus norvegicus [10]) of -29 and a PFA (Rattus norvegicus [11]) of -65.
In the case of `NC(=O)c1ccc(OCC(O)CCN2CCN(c3ccc(F)cc3)CC2)cc1` (stereo not drawn), the PFA (Rattus norvegicus [12]) is reported as -56, the PFA (Rattus norvegicus [13]) is reported as -9 and the PFA (Rattus norvegicus [14]) is reported as -82.
Work on `COc1cccc(N2CCN(CCC(O)COc3ccccc3)CC2)c1` (stereo not drawn) yielded a PFA (Rattus norvegicus [15]) of -69 and a PFA (Rattus norvegicus [16]) of 3.
Work on `NC(=O)c1ccc(OCC(O)CCN2CCN(c3ccccn3)CC2)cc1` (stereo not drawn) yielded a PFA (Rattus norvegicus [17]) of -13, a PFA (Rattus norvegicus [18]) of -38 and a PFA (Rattus norvegicus [19]) of -73.
For `OC(CCN1CC=C(c2ccccc2)CC1)COc1ccccc1` (stereo not drawn), the PFA (Rattus norvegicus [20]) was -30.
`OC(CCN1CCc2ccccc2C1)COc1ccccc1` (stereo not drawn) showed a PFA (Rattus norvegicus [21]) of 7.
With `OC(CCN1CCN(c2ccc(F)cc2)CC1)COc1ccccc1` (stereo not drawn) the PFA (Rattus norvegicus [22]) was -53, the PFA (Rattus norvegicus [23]) was -18 and the PFA (Rattus norvegicus [24]) was -88.
`CC(=O)c1ccc(N2CCN(CCC(O)COc3ccccc3)CC2)cc1` (stereo not drawn) was tested, and the PFA (Rattus norvegicus [25]) was -36 and the PFA (Rattus norvegicus [26]) was -80.
`COc1ccccc1OCC(O)CCN1CCN(c2ccccc2)CC1` (stereo not drawn) was tested, and the PFA (Rattus norvegicus [27]) was -14 and the PFA (Rattus norvegicus [28]) was -69.
`COc1ccc(N2CCN(CCC(O)COc3ccccc3)CC2)cc1` (stereo not drawn) gave a PFA (Rattus norvegicus [29]) of -34 and a PFA (Rattus norvegicus [30]) of -67.
In the case of `CN(C)CCOC(c1ccccc1)c1ccccc1` [DIPHENHYDRAMINE], the ED50 (Cavia porcellus) is reported as 23.3 mg/kg and the PFA (Rattus norvegicus [31]) is reported as -15.
`Cn1c(=O)c2nc[nH]c2n(C)c1=O.O` [THEOPHYLLINE] gave an ED50 (Cavia porcellus) of 75 mg/kg.
